{"source": "ChEMBL document CHEMBL5506013", "about": "“Mitochondria-Selective Dicationic Small-Molecule Ligand Targeting G-Quadruplex Structures for Human Colorectal Cancer Therapy” (J Med Chem, 2024)", "key": {"Quadruplex DNA [1]": {"molecular_target": "Quadruplex DNA", "assay": "Binding affinity to mito 78 G4 DNA (unknown origin) assessed as dissociation constant measured upto 450 secs by surface plasmon resonance assay", "type": "nucleic-acid assay"}, "Quadruplex DNA [2]": {"molecular_target": "Quadruplex DNA", "assay": "Binding affinity to mito 0.5-16 G4 DNA (unknown origin) assessed as dissociation constant measured upto 450 secs by surface plasmon resonance assay", "type": "nucleic-acid assay", "how_it_was_run": "(§1)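 Surface plasmon resonance in buffer at 25 °C. Four G4-mtDNAs (Mito 78, Mito 55, Mito 29, Mito 0.5-16) and the hairpin HP19 served as substrates. Kd was derived from the sensorgrams.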"}, "DNA [3]": {"molecular_target": "DNA", "assay": "Binding affinity to HP19 DNA (non-G4 DNA) (unknown origin) assessed as dissociation constant measured upto 450 secs by surface plasmon resonance assay", "type": "nucleic-acid assay", "how_it_was_run": "as §1"}, "PANC-1": {"tested_on": "PANC-1", "assay": "Antiproliferative activity against human PANC-1 cells measured after 48 hrs by MTT assay", "type": "functional, cell-based", "details": "PANC-1, 48 h", "how_it_was_run": "(§2)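 Cells exposed to the ligands for 48 h. Viability was read by MTT, and the IC50 was derived from the response.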"}, "MDA-MB-231": {"tested_on": "MDA-MB-231", "assay": "Antiproliferative activity against human MDA-MB-231 cells measured after 48 hrs by MTT assay", "type": "functional, cell-based", "details": "MDA-MB-231, 48 h", "how_it_was_run": "as §2"}, "[4]": {"assay": "Antiproliferative activity against human HFF-1 cells measured after 48 hrs by MTT assay", "type": "toxicity, cell-based", "details": "HFF-1 cells", "how_it_was_run": "as §2"}, "Quadruplex DNA [5]": {"molecular_target": "Quadruplex DNA", "assay": "Binding affinity to mito 0.5-15 G4 DNA (unknown origin) assessed as dissociation constant measured upto 150 secs by isothermal titration calorimetry assay", "type": "nucleic-acid assay"}, "Quadruplex DNA [6]": {"molecular_target": "Quadruplex DNA", "assay": "Binding affinity to mito 0.5-16 G4 DNA (unknown origin) assessed as dissociation constant measured upto 150 secs by isothermal titration calorimetry assay", "type": "nucleic-acid assay"}, "Quadruplex DNA [7]": {"molecular_target": "Quadruplex DNA", "assay": "Binding affinity to mito 81 G4 DNA (unknown origin) assessed as dissociation constant measured upto 150 secs by isothermal titration calorimetry assay", "type": "nucleic-acid assay"}, "[8]": {"assay": "Drug localization in mitochondria of living human HCT-116 cells assessed as colocalization at 4 uM incubated for 1 hr by Mito-tracker deep red staining based analysis", "type": "ADME", "details": "hct-116, 1 h"}, "HCT-116 [9]": {"tested_on": "HCT-116", "assay": "Downregulation of COX2 mRNA level in human HCT-116 cells at 0 to 4 uM measured after 48 hrs by qRT-PCR analysis", "type": "functional, cell-based", "details": "dose 0-4 µM"}, "HFF-1 [10]": {"tested_on": "HFF-1", "assay": "Downregulation of ND5 mRNA level in human HFF-1 cells at 0 to 4 uM measured after 48 hrs by qRT-PCR analysis", "type": "functional, cell-based", "details": "dose 0-4 µM"}, "HCT-116 [11]": {"tested_on": "HCT-116", "assay": "Downregulation of ND3 protein level in human HCT-116 cells at upto 4 uM incubated for 48 hrs by Western blot analysis", "type": "functional, cell-based"}, "HCT-116 [12]": {"tested_on": "HCT-116", "assay": "Downregulation of CYTB protein level in human HCT-116 cells at upto 4 uM incubated for 48 hrs by Western blot analysis", "type": "functional, cell-based"}, "HCT-116 [13]": {"tested_on": "HCT-116", "assay": "Downregulation of mitochondrial respiratory chain complex II level in human HCT-116 cells at upto 4 uM measured after 48 hrs by Western blot analysis", "type": "functional, cell-based"}, "HCT-116 [14]": {"tested_on": "HCT-116", "assay": "Induction of mitochondrial permeability transition pore opening in human HCT-116 cells measured after 48 hrs by calcein-AM staining based assay", "type": "functional, cell-based", "details": "dose <= 4.0 µM"}, "HCT-116 [15]": {"tested_on": "HCT-116", "assay": "Induction of DNA damage in human HCT-116 assessed as increase in tail length at upto 4 uM incubated for 72 hrs by comet assay", "type": "functional, cell-based", "how_it_was_run": "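HCT116 cells exposed to ligand at 0-4 uM for 72 h. DNA damage assessed by comet assay with DAPI staining (excitation 405 nm), imaged at 200x, tail length measured.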"}, "DNA [16]": {"tested_on": "DNA", "assay": "Binding affinity to SS19 DNA (non-G4 DNA) (unknown origin) assessed as increase in fluorescence intensity by fluorescence spectrophotometric analysis", "type": "nucleic-acid assay", "how_it_was_run": "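Oligonucleotides were pre-annealed at 95 °C for 10 min, then cooled slowly. Ligand (5 uM) was mixed with 20 uM DNA in buffer. Emission was collected over 550–800 nm, and enhancement was taken at 650 nm as F/F0.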"}, "Quadruplex DNA [17]": {"tested_on": "Quadruplex DNA", "assay": "Binding affinity to Mito 78 G4 DNA (unknown origin) assessed as increase in CD signal at 5 uM at 290 nMby circular dichroism spectroscopic analysis", "type": "nucleic-acid assay"}, "Quadruplex DNA [18]": {"tested_on": "Quadruplex DNA", "assay": "Binding affinity to Mito 78 G4 DNA (unknown origin) assessed as change in melting temperature at 5 uM by circular dichroism spectroscopic analysis", "type": "nucleic-acid assay"}, "Quadruplex DNA [19]": {"tested_on": "Quadruplex DNA", "assay": "Binding affinity to Mito 81 G4 DNA (unknown origin) assessed as change in melting temperature at 5 uM by circular dichroism spectroscopic analysis", "type": "nucleic-acid assay"}, "[20]": {"assay": "Drug localization in nucleus of human HCT-116 cells at 4 uM measured upto 12 hrs by hoechst33342 staining based live cell imaging analysis", "type": "ADME, subcellular", "details": "hct-116, 12 h"}, "[21]": {"assay": "Drug localization in human HCT-116 cells by measuring red foci at 4 uM incubated for 1 hr in presence of DMOG by hoechst33342 staining based analysis", "type": "ADME, cell-based", "details": "hct-116, 1 h", "how_it_was_run": "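Pretreatment of live HCT116 cells: FCCP 1 uM for 20 min, cyclosporin A 1 uM for 24 h, DMOG 100 uM for 24 h, or MitoPDS at several concentrations for 3 h (applied after dye loading). Cells loaded with ligand 4 uM (excitation 488 nm) for 1 h and Hoechst33342 1 uM for 30 min. Red foci counted by confocal imaging in 100 cells. Mean ± SEM, t test.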"}, "[22]": {"assay": "Drug localization in human HCT-116 cells by measuring red foci at 4 uM incubated for 1 hr in presence of DNA I by hoechst33342 staining based analysis", "type": "ADME, cell-based", "details": "hct-116, 1 h", "how_it_was_run": "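Live HCT116 cells loaded with ligand 4 uM for 1 h and Hoechst33342 1 uM for 30 min, then fixed. Fixed cells digested with 200 units DNase I or RNase A for 3 h. Red foci imaged by confocal microscopy in 100 cells. Mean ± SEM, t test.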"}, "HCT-116 [23]": {"tested_on": "HCT-116", "assay": "Upregulation of p53 level in human HCT-116 cells at upto 4 uM measured after 72 hrs by Western blot analysis", "type": "functional, cell-based"}, "HCT-116 [24]": {"tested_on": "HCT-116", "assay": "Induction of apoptosis in human HCT-116 cells measured after 72 hrs by annexin V-BUV396 and 7-AAD staining based flow cytometry analysis", "type": "functional, cell-based", "details": "dose <= 4.0 µM", "how_it_was_run": "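HCT116 cells treated at 0-4 uM for 72 h, stained with Annexin V-BUV396 and 7-AAD, and the apoptotic fraction quantified by flow cytometry.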"}, "HFF-1 [25]": {"tested_on": "HFF-1", "assay": "Induction of morphological changes in human HFF-1 cells at 4 uM by microscopy based analysis", "type": "functional, cell-based", "how_it_was_run": "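HCT116 and HFF1 cells treated with ligand at 4 uM alongside untreated controls. Morphology examined by microscopy at 100x.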"}, "HCT-116 [26]": {"tested_on": "HCT-116", "assay": "Antitumor activity against human HCT-116 cells xenografted in Balb/c nude mouse model assessed as inhibition of tumor growth at 5 mg/kg, iv administered every two days for 16 days", "type": "functional, organism-based", "details": "time 16.0 day", "how_it_was_run": "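Male Balb/c nude mice carrying HCT116 xenografts, 6 per group. Dosing was intravenous every two days at 5 mg/kg, with a PBS-injected control group. Body weight and tumour growth were tracked. Tumours were excised and weighed after 16 days.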"}, "[27]": {"assay": "Toxicity in BALB/c nude mouse assessed as change in red blood cell count at 5 mg/kg, iv administered every two days for 16 days", "type": "organism-based", "details": "in vivo, 384 h, time 16 day", "how_it_was_run": "(§3)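 HCT116 xenograft-bearing male Balb/c nude mice (6/group) dosed iv at 5 mg/kg every two days or with PBS. Whole blood collected at sacrifice on day 16 for hematology parameters.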"}, "[28]": {"assay": "Toxicity in BALB/c nude mouse assessed as change in mean red blood cell hemoglobin content at 5 mg/kg, iv administered every two days for 16 days", "type": "organism-based", "details": "in vivo, 384 h, time 16 day", "how_it_was_run": "as §3"}}, "note": "Calls of active or inactive are those of the source. The calls are words filed in the database; no cut-off is given here.", "data": [{"smiles": "C(=C\\c1ccc2ccccc2[n+]1CCCCCCCC[n+]1c(/C=C/c2ccc(N3CCCCC3)cc2)ccc2ccccc21)/c1ccc(N2CCCCC2)cc1.[I-].[I-]", "values": [{"measurement": "Kd", "setting": "Quadruplex DNA [1]", "value": 40, "unit": "nM"}, {"measurement": "Kd", "setting": "Quadruplex DNA [2]", "value": 290, "unit": "nM"}, {"measurement": "Kd", "setting": "DNA [3]", "value": "> 2000", "unit": "nM"}, {"measurement": "IC50", "setting": "PANC-1", "value": 24.8, "unit": "µM"}, {"measurement": "IC50", "setting": "MDA-MB-231", "value": 34.6, "unit": "µM"}, {"measurement": "IC50 at 48 h", "setting": "[4]", "value": 32.7, "unit": "µM"}, {"measurement": "Kd", "setting": "Quadruplex DNA [5]", "value": 60, "unit": "nM"}, {"measurement": "Kd", "setting": "Quadruplex DNA [6]", "value": 60, "unit": "nM"}, {"measurement": "Kd", "setting": "Quadruplex DNA [7]", "value": 60, "unit": "nM"}, {"measurement": "Drug uptake", "setting": "[8]", "value": "Active"}, {"measurement": "Activity", "setting": "HCT-116 [9]", "value": "Active"}, {"measurement": "Activity", "setting": "HFF-1 [10]", "value": "Active"}, {"measurement": "Activity", "setting": "HCT-116 [11]", "value": "Active"}, {"measurement": "Activity", "setting": "HCT-116 [12]", "value": "Active"}, {"measurement": "Activity", "setting": "HCT-116 [13]", "value": "Active"}, {"measurement": "Activity", "setting": "HCT-116 [14]", "value": "Dose-Dependent Effect"}, {"measurement": "Activity", "setting": "HCT-116 [15]", "value": "Active"}, {"measurement": "Activity", "setting": "DNA [16]", "value": "inactive"}, {"measurement": "Activity", "setting": "Quadruplex DNA [17]", "value": "Active"}, {"measurement": "ΔTm", "setting": "Quadruplex DNA [18]", "value": 11.3, "unit": "°C"}, {"measurement": "ΔTm", "setting": "Quadruplex DNA [19]", "value": 3.6, "unit": "°C"}, {"measurement": "Drug uptake", "setting": "[20]", "value": "Not Active"}, {"measurement": "Drug uptake", "setting": "[21]", "value": "Not Active"}, {"measurement": "Drug uptake", "setting": "[22]", "value": "Not Active"}, {"measurement": "Activity", "setting": "HCT-116 [23]", "value": "Active"}, {"measurement": "Activity", "setting": "HCT-116 [24]", "value": "Dose-Dependent Effect"}, {"measurement": "Activity", "setting": "HFF-1 [25]", "value": "Active"}, {"measurement": "Activity", "setting": "HCT-116 [26]", "value": "Active"}, {"measurement": "Activity", "setting": "[27]", "value": "Non-Toxic"}, {"measurement": "Activity", "setting": "[28]", "value": "Non-Toxic"}]}]}
